According to ChEMBL document CHEMBL1121966, “(2R*,3S*)-1-[125I]Iodo-2,3-bis(4-hydroxyphenyl)pentane ([125I]iodonorhexestrol) and (2R*,3S*)-1-[77Br]Bromo-2,3-bis(4-hydroxyphenyl)pentane ([77Br]bromonorhexestrol), two gamma-emitting estrogens that show receptor-mediated uptake by target tissues in vivo” (1982):

Key:
[1] = Lung/blood distribution ratio was determined in immature female rats at 1 hr; format: functional
How it was run: (§1)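 Immature (25-day, ca. 50 g) Sprague-Dawley female rats received an iv injection (jugular or tail vein) of HPLC-purified tracer in ethanol plus 0.9% NaCl/rat serum 1:1. Doses were 2 μCi [125I]iodo tracer (≤15 pmol), or 2 μCi [77Br]bromo tracer (≤1.25 pmol) with 2 μCi 16α-[125I]iodoestradiol. Animals were killed at 1 h; blood and tissues were weighed and γ-counted. Blocking: coinjected unlabeled estradiol, 9 μg (iodo) or 18 μg (bromo). Mean ± SD.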

Rattus norvegicus [2] = species: Rattus norvegicus; assay: Percent injected dose per gram Uterus at 6 hr; format: functional
How it was run: (§2)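 Dual-label study in immature 25-day female Sprague-Dawley rats (ca. 50 g). Each received 2 μCi [77Br]bromo tracer (≤1.25 pmol/dose) and 2 μCi 16α-[125I]iodoestradiol (2 pmol/dose) by tail or jugular vein, in ethanol diluted with saline/rat serum 1:1. Rats were killed at 3 or 6 h; blood and 11 tissues were weighed and counted. Five rats per time point; mean ± SD.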

[3] = Esophagus/blood distribution ratio was determined in immature female rats at 3h; format: functional; how it was run: as §2
Rattus norvegicus [4] = species: Rattus norvegicus; assay: Percent injected dose per gram Muscle at 3h; format: functional; how it was run: as §2
Rattus norvegicus [5] = species: Rattus norvegicus; assay: Percent injected dose per gram thyroid at 1 hr with unlabeled estradiol; format: functional, Thyroid gland
How it was run: (§3)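 Same iv biodistribution in immature female rats, killed at 1 h, with unlabeled estradiol coinjected to block receptor uptake: 9 μg with [125I]iodonorhexestrol (3 rats), 18 μg with the [77Br]bromonorhexestrol/16α-[125I]iodoestradiol pair (5 rats). Tissue and blood radioactivity were counted as % injected dose/g and tissue-to-blood ratio.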

Rattus norvegicus [6] = species: Rattus norvegicus; assay: Percent injected dose per gram esophagus at 3h; format: functional; how it was run: as §2
Rattus norvegicus [7] = species: Rattus norvegicus; assay: Percent injected dose per gram blood at 1 hr; format: functional; how it was run: as §1
[8] = Uterus/blood distribution ratio was measured in immature female rats at 1 hr; format: functional
How it was run: (§4)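 Immature (25 day) female Sprague-Dawley rats (ca. 50 g) were dosed iv (jugular or tail vein) in ethanol plus 0.9% NaCl/rat serum (1:1). Doses were 2 μCi of [125I]iodonorhexestrol (≤15 pmol/dose), or 2 μCi each of [77Br]bromonorhexestrol (≤1.25 pmol/dose) and 16α-[125I]iodoestradiol (2 pmol/dose). Rats were killed at 1, 3 or 6 h; blood and tissues were weighed and γ-counted. Thyroid weight assumed 0.005 g/100 g body weight. Mean ± SD.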

Rattus norvegicus [9] = species: Rattus norvegicus; assay: Percent injected dose per gram spleen at 1 hr with unlabeled estradiol; format: functional; how it was run: as §3
Rattus norvegicus [10] = species: Rattus norvegicus; assay: Percent injected dose per gram esophagus at 1 hr; format: functional; how it was run: as §1
Rattus norvegicus [11] = species: Rattus norvegicus; assay: Percent injected dose per gram lung at 1 hr; format: functional; how it was run: as §4
[12] = Thyroid/blood distribution ratio was determined in immature female rats at 3h; format: functional; how it was run: as §4
[13] = Spleen/blood distribution ratio was determined in immature female rats at 1 hr with unlabeled estradiol; format: functional
Rattus norvegicus [14] = species: Rattus norvegicus; assay: Percent injected dose per gram spleen at 6 hr; format: functional; how it was run: as §4
[15] = Muscle/blood distribution ratio was determined in immature female rats at 3h; format: functional; how it was run: as §2
[16] = Ovary/blood distribution ratio was determined in immature female rats at 6 hr; format: functional; how it was run: as §2
[17] = Tissue/blood distribution ratio was measured in immature female rats at 3h; format: functional; how it was run: as §4
[18] = Kidney/blood distribution ratio was determined in immature female rats at 6 hr; format: functional; how it was run: as §2
Rattus norvegicus [19] = species: Rattus norvegicus; assay: Percent injected dose per gram lung at 1 hr with unlabeled estradiol; format: functional; how it was run: as §3
[20] = Spleen/blood distribution ratio was determined immature female rats at 1 hr; format: functional; how it was run: as §4
Rattus norvegicus [21] = species: Rattus norvegicus; assay: Percent injected dose per gram Uterus at 1 hr with unlabeled estradiol.; format: functional; how it was run: as §1
[22] = Muscle/blood distribution ratio was determined in immature female rats at 6 hr; format: functional; how it was run: as §2
Rattus norvegicus [23] = species: Rattus norvegicus; assay: Percent injected dose per gram Muscle at 1 hr with unlabeled estradiol; format: functional; how it was run: as §1
Rattus norvegicus [24] = species: Rattus norvegicus; assay: Solvolytic stability was measured relative to p-hydroxyphenethyl bromide; format: functional
How it was run: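 Solvolysis rates were measured in 40% ethanol-water at 50 °C, buffered to pH 7. Values are 1/k_rel = (k_compound/k_p-hydroxyphenylethyl bromide)^-1.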

Rattus norvegicus [25] = species: Rattus norvegicus; assay: Percent injected dose per gram Uterus at 1 hr; format: functional; how it was run: as §1
[26] = Liver/blood distribution ratio was determined in immature female rats at 1 hr with unlabeled estradiol; format: functional; how it was run: as §1
[27] = Liver/blood distribution ratio was determined in immature female rats at 6 hr; format: functional; how it was run: as §2
Rattus norvegicus [28] = species: Rattus norvegicus; assay: Percent injected dose per gram liver at 1 hr; format: functional; how it was run: as §4
Rattus norvegicus [29] = species: Rattus norvegicus; assay: Percent injected dose per gram Ovaries at 6 hr; format: functional; how it was run: as §2

CC[C@H](c1ccc(O)cc1)[C@@H](CBr)c1ccc(O)cc1
Ratio [1]: 0.6 | Injected dose (Rattus norvegicus [2]): 3.19% | Ratio [3]: 0.49 | Injected dose (Rattus norvegicus [4]): 0.37% | Injected dose (Rattus norvegicus [5]): 0.25% | Injected dose (Rattus norvegicus [6]): 0.61% | Injected dose (Rattus norvegicus [7]): 0.75% | Ratio [8]: 4.49 | Injected dose (Rattus norvegicus [9]): 0.34% | Injected dose (Rattus norvegicus [10]): 0.38% | Injected dose (Rattus norvegicus [11]): 0.42% | Ratio [12]: 0.08 | Ratio [13]: 0.51 | Injected dose (Rattus norvegicus [14]): 0.69% | Ratio [15]: 0.29 | Ratio [16]: 1.41 | Ratio [17]: 1 | Ratio [18]: 0.89 | Injected dose (Rattus norvegicus [19]): 0.8% | Ratio [20]: 0.52 | Injected dose (Rattus norvegicus [21]): 0.95% | Ratio [22]: 0.26 | Injected dose (Rattus norvegicus [23]): 0.3% | 1/krel (Rattus norvegicus [24]): 1.17 | Injected dose (Rattus norvegicus [25]): 3.16% | Ratio [26]: 1.51 | Ratio [27]: 0.69 | Injected dose (Rattus norvegicus [28]): 1.28% | Injected dose (Rattus norvegicus [29]): 1.93%
